Assay results taken from ChEMBL document CHEMBL1255380, “Small molecule-mediated disruption of Wnt-dependent signaling in tissue regeneration and cancer” (Nat Chem Biol, 2009).
Values belong to the compound of their own block, whether it stands above or below them. The source made the active and inactive calls. No cut-off for these calls is given here.

Experiments:
[1] = target: T1, Protein-serine O-palmitoleoyltransferase porcupine (Mus musculus) (UniProt Q9JJJ7); assay: Inhibition of porcn-mediated Wnt5A palmitoylation in mouse L cell expressing Wnt5A and STF by detergent solubility fractionation assessed as [3H]palmitate incorporation at 2 uM by autoradiography method; format: cell-based
T1 sequence (whole entry): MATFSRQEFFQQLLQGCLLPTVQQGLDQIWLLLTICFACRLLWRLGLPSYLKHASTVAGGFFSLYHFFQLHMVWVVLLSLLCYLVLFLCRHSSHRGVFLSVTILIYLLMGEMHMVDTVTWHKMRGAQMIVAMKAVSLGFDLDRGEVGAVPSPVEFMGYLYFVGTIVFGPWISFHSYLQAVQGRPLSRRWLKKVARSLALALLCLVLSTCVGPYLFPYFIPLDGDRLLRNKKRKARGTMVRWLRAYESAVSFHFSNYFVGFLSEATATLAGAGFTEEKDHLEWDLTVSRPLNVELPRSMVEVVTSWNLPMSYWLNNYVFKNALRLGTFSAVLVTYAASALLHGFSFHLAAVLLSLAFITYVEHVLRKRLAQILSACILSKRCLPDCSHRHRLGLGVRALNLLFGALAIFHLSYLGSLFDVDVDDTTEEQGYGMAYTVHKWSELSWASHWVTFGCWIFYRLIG

[2] = Inhibition of Notch pathway in mouse L cells at 2.5 uM
[3] = target: Membrane-bound glycerophospholipid O-acyltransferase 2 (Mus musculus) (UniProt Q8R3I2); assay: Inhibition of MBOAT2 mediated Wnt3a pathway activity in mouse L cell expressing Wnt3a assessed as decreased firefly luciferase reporter expression at 0.25 uM to 1 uM; format: cell-based
[4] = target: Protein Wnt-3a (Homo sapiens) (UniProt P56704); assay: Inhibition of lipidation of Wnt3A expressed in mouse L cell at 2 uM by detergent solubility fractionation assay; format: cell-based
[5] = target: T2, Protein-serine O-palmitoleoyltransferase porcupine (Homo sapiens) (UniProt Q9H237); assay: Displacement of IWP-PB from porcn in HEK293 lysate by Western blot analysis
T2 sequence (whole entry): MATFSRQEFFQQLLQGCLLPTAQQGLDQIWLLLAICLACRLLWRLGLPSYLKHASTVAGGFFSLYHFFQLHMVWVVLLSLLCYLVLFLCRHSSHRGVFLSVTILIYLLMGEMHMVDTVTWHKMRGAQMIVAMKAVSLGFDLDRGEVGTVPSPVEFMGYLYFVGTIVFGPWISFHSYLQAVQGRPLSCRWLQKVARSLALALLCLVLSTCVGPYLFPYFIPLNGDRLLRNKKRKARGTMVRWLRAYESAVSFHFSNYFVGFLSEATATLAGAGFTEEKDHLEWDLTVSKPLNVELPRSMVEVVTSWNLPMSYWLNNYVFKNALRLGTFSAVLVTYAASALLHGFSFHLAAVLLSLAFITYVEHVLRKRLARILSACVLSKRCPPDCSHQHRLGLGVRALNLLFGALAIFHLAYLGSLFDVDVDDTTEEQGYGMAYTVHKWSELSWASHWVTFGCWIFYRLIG

[6] = Inhibition of Wnt3A/[…] pathway activity in mouse L cell expressing Wnt3a assessed as inhibition of […] accumulation at 5 uM after 24 hrs by Western blot analysis; format: cell-based
[7] = target: Protein-cysteine N-palmitoyltransferase HHAT (Mus musculus) (UniProt Q8BMT9); assay: Inhibition of HHAT mediated Wnt pathway activity in mouse L cell expressing Wnt3a assessed as decreased firefly luciferase reporter expression at 0.25 uM to 1 uM; format: cell-based
[8] = target: T2, Protein-serine O-palmitoleoyltransferase porcupine (Homo sapiens); assay: Inhibition of porcn-mediated Shh palmitoylation in human DLD1 lysate by detergent solubility fractionation assessed as [3H]palmitate incorporation at 2.5 uM by autoradiography method
[9] = target: Sterol O-acyltransferase 1 (Mus musculus) (UniProt Q61263); assay: Inhibition of ACAT mediated Wnt3a pathway activity in mouse L cell expressing Wnt3a assessed as decreased firefly luciferase reporter expression at 0.25 uM to 1 uM; format: cell-based
[10] = target: Protein Wnt-3a (Mus musculus) (UniProt P27467); assay: Inhibition of Wnt3A palmitoylation in mouse L cell expressing Wnt3a and overexpressing porcn by detergent solubility fractionation assessed as [3H]palmitate incorporation at 2.5 uM by autoradiography method
[11] = target: Protein Wnt-3a (Homo sapiens) (UniProt P56704); assay: Inhibition of Wnt3A activity in mouse L cell expressing Wnt3A and STF and overexpressing Evi assessed as decreased firefly luciferase reporter expression at 0.25 uM to 1 uM; format: cell-based
[12] = target: Membrane-bound ghrelin O-acyltransferase MBOAT4 (Mus musculus) (UniProt P0C7A3); assay: Inhibition of GOAT mediated Wnt3a pathway activity in mouse L cell expressing Wnt3a assessed as decreased firefly luciferase reporter expression at 0.25 uM to 1 uM; format: cell-based
[13] = target: Membrane-bound glycerophospholipid O-acyltransferase 1 (Mus musculus) (UniProt Q8BH98); assay: Inhibition of MBOAT1 mediated Wnt3a pathway activity in mouse L cell expressing Wnt3a assessed as decreased firefly luciferase reporter expression at 0.25 uM to 1 uM; format: cell-based
[14] = target: Lysophospholipid acyltransferase 5 (Mus musculus) (UniProt Q91V01); assay: Inhibition of MBOAT5 mediated Wnt3a pathway activity in mouse L cell expressing Wnt3a assessed as decreased firefly luciferase reporter expression at 0.25 uM to 1 uM; format: cell-based
[15] = Inhibition of Wnt3A/[…] pathway activity in mouse L cell expressing Wnt3a assessed as decrease in phosphorylated Dvl2 level at 5 uM after 24 hrs by Western blot analysis; format: cell-based
[16] = Inhibition of Wnt3A/[…] pathway activity in mouse L cell expressing Wnt3a assessed as decrease in phosphorylated Lrp6 level at 5 uM after 24 hrs by Western blot analysis; format: cell-based
Danio rerio = species: Danio rerio; assay: Inhibition of caudal fin regeneration after mechanical resection in zebrafish at 10 uM after 7 days; format: functional, organism-based
Outline: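 Zebrafish 3-6 months old anaesthetized in 0.02% Tricaine; half of caudal fin resected with razor blade; kept at 28°C in tank water with 10μM compound or DMSO; water and compound replenished daily over assay period.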

[17] = target: T1, Protein-serine O-palmitoleoyltransferase porcupine (Mus musculus); assay: Increase in porcn levels in mouse L cell expressing Wnt and STF; format: cell-based
[18] = target: Protein Wnt-3a (Homo sapiens) (UniProt P56704); assay: Inhibition of Wnt3A secretion in mouse L cell expressing Wnt3a overexpressing Evi assessed as decreased Gaussia luciferase reporter expression at 0.25 uM to 1 uM; format: cell-based
Outline: (§1)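 Wnt secretion test: L-cells transiently transfected with Wnt-Gaussia luciferase fusion construct, incubated with compounds immediately after transfection, GL activity measured 48 hrs later.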

[19] = target: Protein Wnt-3a (Mus musculus) (UniProt P27467); assay: Inhibition of Wnt3A lipidation in mouse L cell expressing Wnt3a and overexpressing porcn at 2 uM by detergent solubility fractionation assay; format: cell-based
[20] = target: Protein Wnt-3a (Homo sapiens) (UniProt P56704); assay: Inhibition of Wnt3A activity in mouse L cell expressing Wnt3A and STF and overexpressing porcn assessed as decreased firefly luciferase reporter expression at 0.25 uM to 1 uM; format: cell-based
[21] = target: T1, Protein-serine O-palmitoleoyltransferase porcupine (Mus musculus); assay: Effect on porcn Endoplasmic reticulum localization in mouse L cell expressing Wnt and STF; format: cell-based
[22] = target: Protein Wnt-3a (Homo sapiens) (UniProt P56704); assay: Inhibition of Wnt3A secretion in mouse L cell expressing Wnt3a overexpressing porcn assessed as decreased Gaussia luciferase reporter expression at 0.25 uM to 1 uM; format: cell-based; outline: as §1
[23] = target: Protein Wnt-3a (Homo sapiens) (UniProt P56704); assay: Inhibition of palmitoylation of Wnt3A expressed in mouse L cell by detergent solubility fractionation assessed as [3H]palmitate incorporation at 2.5 uM by autoradiography method; format: cell-based
[24] = Inhibition of Wnt2/beta-[…] pathway activity in mouse L cell expressing Wnt2 and STF assessed as decreased firefly luciferase reporter expression; format: cell-based
[25] = Inhibition of Wnt3A/[…] pathway activity in mouse L cell expressing Wnt3A and STF assessed as decreased firefly luciferase reporter expression; format: cell-based
Outline: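 L-Wnt-STF cells (mouse L-cells stably carrying SuperTopFlash firefly luciferase reporter, control reporter and Wnt3A expression construct), ~5K per well; compounds added 24 hrs after seeding; luciferase activities read 24 hrs later; IC50s calculated from these dose-dependent assays.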

[26] = Inhibition of Wnt3A/[…] pathway activity in mouse L cell expressing Wnt3a assessed as decrease in phosphorylated Dvl2 level at 10 uM after 24 hrs by Western blot analysis; format: cell-based
[27] = Inhibition of Wnt/beta-[…] pathway activity in mouse L cell expressing Wnt and STF assessed as decreased firefly luciferase reporter expression; format: cell-based
DLD-1 [28] = assay: Decrease in beta-[…] accumulation in human DLD1 cells expressing in APC mutant; format: functional, cell-based
[29] = Inhibition of Wnt3A/[…] pathway activity in mouse L cell expressing Wnt3a assessed as inhibition of […] accumulation at 10 uM after 24 hrs by Western blot analysis; format: cell-based
[30] = Inhibition of Wnt3A/[…] pathway activity in mouse L cell expressing Wnt3a assessed as decrease in phosphorylated Lrp6 level at 10 uM after 24 hrs by Western blot analysis; format: cell-based
Axin-2 (Homo sapiens) [31] = target: Axin-2 (Homo sapiens) (UniProt Q9Y2T1); assay: Induction of Axin2 accumulation in human DLD1 cells by Western blot analysis; format: cell-based; settings: DLD-1
Outline: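 DLD-1 cells exposed to IWR compound at 10μM for a 48 hr assay period; protein levels assessed by Western blot of cell lysates.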

[32] = Inhibition of Wnt1/beta-[…] pathway activity in mouse L cell expressing Wnt1 and STF assessed as decreased firefly luciferase reporter expression; format: cell-based
Cos1 = assay: Effect on Axin2 subcellular redistribution in african green monkey Cos1 cells by immunostaining method; format: cell-based; settings: Chlorocebus aethiops
L929 = assay: Decrease in beta-[…] accumulation in APC-deficient mouse L cell; format: functional, cell-based
Axin-2 (Homo sapiens) [33] = target: Axin-2 (Homo sapiens) (UniProt Q9Y2T1); assay: Induction of Axin2 stabilization in human DLD1 cells assessed as inhibition of Wnt/beta-[…] pathway; format: cell-based; settings: DLD-1
L [34] = assay: Effect on proteasome in mouse L cell expressing Wnt assessed as accumulation of Axin1 by Western blot analysis
Outline: (§2)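 L-Wnt-STF cells (L-cells stably carrying Wnt3A, STF firefly luciferase reporter and control reporter) treated with IWR (10μM) or IWP (5μM) compounds, with or without cycloheximide (100μM), over 48 hrs; lysates probed by Western blot.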

HEK293 = assay: Effect on interaction between Axin1-GFP and PP2A in HEK293 cell lysate at 10 uM by Western blot analysis; format: cell-based; settings: Homo sapiens
DLD-1 [35] = assay: Inhibition of Axin2 protein degradation in human DLD1 cells by Western blot analysis; format: functional, cell-based
Outline: (§3)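 DLD-1 cells treated over a 48 hr assay period with IWR compound (10μM), with or without cycloheximide (100μM); Axin2 protein assessed by Western blot.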

L [36] = assay: Effect on proteasome in mouse L cell expressing Wnt assessed as accumulation of beta-[…] by Western blot analysis; outline: as §2
DLD-1 [37] = assay: Inhibition of Axin2 protein degradation in human DLD1 cells by Western blot analysis in presence of 100 uM cyclohexamide; format: functional, cell-based; outline: as §3
[38] = target: Protein Wnt (Danio rerio) (UniProt Q6IYD9); settings: 10 uM
Chain of Protein Wnt (Danio rerio) (Q6IYD9 as listed by the source): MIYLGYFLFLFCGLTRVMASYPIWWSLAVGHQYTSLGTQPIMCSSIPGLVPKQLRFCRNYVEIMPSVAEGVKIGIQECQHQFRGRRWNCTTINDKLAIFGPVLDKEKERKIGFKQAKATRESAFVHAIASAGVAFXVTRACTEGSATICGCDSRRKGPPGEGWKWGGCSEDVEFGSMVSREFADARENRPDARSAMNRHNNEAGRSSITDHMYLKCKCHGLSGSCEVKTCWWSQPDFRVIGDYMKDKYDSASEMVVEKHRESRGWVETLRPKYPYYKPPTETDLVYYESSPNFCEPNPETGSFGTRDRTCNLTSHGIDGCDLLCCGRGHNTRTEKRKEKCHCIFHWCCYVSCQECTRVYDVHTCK

Chain of Axin-2 (Homo sapiens) (Q9Y2T1 whole entry): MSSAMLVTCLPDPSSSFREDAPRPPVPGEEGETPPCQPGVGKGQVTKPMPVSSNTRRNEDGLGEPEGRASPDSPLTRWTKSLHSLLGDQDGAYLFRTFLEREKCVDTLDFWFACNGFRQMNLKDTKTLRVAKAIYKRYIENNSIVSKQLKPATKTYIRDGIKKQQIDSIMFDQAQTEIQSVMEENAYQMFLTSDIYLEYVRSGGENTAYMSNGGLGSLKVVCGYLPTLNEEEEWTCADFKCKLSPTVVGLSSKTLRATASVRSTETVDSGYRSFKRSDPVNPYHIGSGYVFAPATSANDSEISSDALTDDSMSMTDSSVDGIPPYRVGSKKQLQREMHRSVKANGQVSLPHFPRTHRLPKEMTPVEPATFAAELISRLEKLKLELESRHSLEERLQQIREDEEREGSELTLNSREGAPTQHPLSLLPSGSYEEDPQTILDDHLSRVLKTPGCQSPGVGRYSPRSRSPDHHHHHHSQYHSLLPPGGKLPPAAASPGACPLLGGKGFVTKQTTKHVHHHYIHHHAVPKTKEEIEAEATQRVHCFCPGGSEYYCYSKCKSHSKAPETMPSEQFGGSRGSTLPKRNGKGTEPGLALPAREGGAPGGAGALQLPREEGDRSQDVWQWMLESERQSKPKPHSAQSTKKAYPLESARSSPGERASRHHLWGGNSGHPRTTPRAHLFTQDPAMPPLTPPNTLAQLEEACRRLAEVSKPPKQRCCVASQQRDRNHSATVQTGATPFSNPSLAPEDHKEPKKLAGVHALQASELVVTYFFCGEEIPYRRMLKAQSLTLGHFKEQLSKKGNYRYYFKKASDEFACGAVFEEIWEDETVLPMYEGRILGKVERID
Chain of Protein Wnt-3a (Homo sapiens) (P56704 whole entry, the tested form may be a part): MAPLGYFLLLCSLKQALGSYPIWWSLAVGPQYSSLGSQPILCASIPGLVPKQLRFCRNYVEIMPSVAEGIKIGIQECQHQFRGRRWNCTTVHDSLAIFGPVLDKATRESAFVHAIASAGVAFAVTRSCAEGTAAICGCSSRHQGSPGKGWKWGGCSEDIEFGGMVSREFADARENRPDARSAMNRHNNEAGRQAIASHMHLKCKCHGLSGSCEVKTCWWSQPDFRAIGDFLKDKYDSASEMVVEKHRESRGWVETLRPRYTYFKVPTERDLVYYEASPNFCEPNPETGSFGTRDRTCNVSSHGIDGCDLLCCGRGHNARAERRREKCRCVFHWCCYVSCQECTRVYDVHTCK
Chain of Protein Wnt-3a (Mus musculus) (P27467 whole entry): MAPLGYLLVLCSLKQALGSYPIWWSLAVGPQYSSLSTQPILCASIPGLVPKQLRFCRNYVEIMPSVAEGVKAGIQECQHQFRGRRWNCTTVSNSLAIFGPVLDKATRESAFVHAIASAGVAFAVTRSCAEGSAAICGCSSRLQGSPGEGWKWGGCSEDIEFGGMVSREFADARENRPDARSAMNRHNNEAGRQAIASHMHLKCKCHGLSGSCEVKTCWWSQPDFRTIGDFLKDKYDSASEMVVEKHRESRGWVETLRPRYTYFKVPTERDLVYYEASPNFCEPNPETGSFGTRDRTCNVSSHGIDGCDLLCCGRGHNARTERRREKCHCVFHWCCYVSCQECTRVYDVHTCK
Chain of Lysophospholipid acyltransferase 5 (Mus musculus) (Q91V01 whole entry): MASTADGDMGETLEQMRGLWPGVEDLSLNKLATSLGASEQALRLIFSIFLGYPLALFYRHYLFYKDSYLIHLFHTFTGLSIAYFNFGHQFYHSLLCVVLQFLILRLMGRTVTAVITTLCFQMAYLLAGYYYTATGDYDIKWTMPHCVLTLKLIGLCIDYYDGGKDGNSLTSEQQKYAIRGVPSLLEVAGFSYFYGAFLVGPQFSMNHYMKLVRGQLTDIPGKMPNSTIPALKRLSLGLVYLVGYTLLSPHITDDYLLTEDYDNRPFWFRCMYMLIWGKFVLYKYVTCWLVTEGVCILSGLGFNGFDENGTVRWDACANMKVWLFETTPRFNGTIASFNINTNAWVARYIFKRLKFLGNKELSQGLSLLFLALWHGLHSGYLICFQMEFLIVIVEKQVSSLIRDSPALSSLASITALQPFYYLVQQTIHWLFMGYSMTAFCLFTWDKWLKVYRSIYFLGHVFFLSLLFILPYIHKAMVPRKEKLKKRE
Chain of Membrane-bound glycerophospholipid O-acyltransferase 1 (Mus musculus) (Q8BH98 whole entry): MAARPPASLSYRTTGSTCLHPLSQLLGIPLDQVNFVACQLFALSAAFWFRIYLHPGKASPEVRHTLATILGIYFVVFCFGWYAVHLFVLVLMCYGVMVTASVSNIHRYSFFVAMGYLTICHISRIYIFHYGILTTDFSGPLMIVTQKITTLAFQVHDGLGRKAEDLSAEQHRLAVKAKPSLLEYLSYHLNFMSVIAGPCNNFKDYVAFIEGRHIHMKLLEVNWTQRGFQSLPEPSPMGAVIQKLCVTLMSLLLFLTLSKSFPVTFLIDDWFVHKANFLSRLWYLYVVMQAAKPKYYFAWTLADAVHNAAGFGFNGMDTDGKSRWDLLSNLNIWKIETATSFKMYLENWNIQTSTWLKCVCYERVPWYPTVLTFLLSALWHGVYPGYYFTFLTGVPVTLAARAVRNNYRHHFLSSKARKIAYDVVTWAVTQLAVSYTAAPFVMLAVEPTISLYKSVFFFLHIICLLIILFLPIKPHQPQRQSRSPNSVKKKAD
Chain of Sterol O-acyltransferase 1 (Mus musculus) (Q61263 whole entry): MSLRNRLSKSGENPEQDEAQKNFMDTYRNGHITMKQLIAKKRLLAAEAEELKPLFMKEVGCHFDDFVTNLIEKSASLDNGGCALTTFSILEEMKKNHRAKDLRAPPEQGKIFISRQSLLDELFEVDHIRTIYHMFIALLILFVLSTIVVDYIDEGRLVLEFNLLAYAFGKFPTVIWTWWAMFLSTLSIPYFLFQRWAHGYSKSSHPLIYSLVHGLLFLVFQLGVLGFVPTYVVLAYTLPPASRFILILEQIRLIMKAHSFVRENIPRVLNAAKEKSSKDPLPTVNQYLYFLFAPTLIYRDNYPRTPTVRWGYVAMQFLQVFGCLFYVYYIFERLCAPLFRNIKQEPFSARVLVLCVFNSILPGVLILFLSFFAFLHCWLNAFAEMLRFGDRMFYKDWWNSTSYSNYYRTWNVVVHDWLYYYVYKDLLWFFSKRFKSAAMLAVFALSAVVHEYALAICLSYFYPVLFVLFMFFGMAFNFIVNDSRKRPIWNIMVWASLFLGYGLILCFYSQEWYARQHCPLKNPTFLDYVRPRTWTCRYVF
Chain of Membrane-bound ghrelin O-acyltransferase MBOAT4 (Mus musculus) (P0C7A3 whole entry): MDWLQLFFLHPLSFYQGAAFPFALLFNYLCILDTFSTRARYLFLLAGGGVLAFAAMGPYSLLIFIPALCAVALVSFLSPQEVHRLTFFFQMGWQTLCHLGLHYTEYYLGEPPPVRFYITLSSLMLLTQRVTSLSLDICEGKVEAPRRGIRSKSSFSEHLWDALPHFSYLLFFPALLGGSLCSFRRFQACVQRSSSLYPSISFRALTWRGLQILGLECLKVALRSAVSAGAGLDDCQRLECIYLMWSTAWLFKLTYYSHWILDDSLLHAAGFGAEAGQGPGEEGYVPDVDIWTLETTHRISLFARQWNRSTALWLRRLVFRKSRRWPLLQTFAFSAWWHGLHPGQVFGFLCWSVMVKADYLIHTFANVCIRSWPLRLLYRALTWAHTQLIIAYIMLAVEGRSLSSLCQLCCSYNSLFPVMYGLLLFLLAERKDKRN
Chain of Protein-cysteine N-palmitoyltransferase HHAT (Mus musculus) (Q8BMT9 whole entry): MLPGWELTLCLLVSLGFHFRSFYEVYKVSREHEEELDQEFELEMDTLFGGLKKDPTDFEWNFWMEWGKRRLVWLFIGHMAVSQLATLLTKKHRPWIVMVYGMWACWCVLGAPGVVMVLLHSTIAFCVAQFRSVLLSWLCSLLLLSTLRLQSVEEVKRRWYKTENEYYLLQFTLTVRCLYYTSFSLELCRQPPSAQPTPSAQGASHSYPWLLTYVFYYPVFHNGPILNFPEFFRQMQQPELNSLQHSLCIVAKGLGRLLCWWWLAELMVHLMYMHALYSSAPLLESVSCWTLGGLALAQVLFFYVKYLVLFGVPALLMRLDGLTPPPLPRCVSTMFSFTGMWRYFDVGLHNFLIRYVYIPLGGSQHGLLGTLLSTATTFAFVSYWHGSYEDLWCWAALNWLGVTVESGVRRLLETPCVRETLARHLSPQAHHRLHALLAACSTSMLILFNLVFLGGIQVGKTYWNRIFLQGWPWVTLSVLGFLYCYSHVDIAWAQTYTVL
Chain of Membrane-bound glycerophospholipid O-acyltransferase 2 (Mus musculus) (Q8R3I2 whole entry): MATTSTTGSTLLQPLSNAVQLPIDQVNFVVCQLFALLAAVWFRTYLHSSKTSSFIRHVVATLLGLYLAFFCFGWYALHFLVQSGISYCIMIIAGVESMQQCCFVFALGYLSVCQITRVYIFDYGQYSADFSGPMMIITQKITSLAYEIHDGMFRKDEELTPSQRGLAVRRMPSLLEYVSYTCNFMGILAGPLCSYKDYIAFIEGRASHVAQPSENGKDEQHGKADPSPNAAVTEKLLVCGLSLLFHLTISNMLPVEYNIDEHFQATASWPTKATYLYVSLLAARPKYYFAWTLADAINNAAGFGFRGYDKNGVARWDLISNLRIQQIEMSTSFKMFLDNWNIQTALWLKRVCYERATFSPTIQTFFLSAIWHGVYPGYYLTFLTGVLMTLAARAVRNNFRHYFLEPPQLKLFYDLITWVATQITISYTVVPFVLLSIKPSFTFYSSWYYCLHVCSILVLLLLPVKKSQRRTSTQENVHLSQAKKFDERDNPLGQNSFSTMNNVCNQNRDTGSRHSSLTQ

inhibition [1]: Active
inhibition [3]: inactive
inhibition [4]: Active
inhibition [5]: Active
inhibition [7]: inactive
inhibition [8]: inactive
inhibition [9]: inactive
inhibition [10]: inactive
inhibition [11]: inactive
inhibition [12]: inactive
inhibition [13]: inactive
inhibition [14]: inactive
Activity [17]: Active
inhibition [18]: inactive
inhibition [19]: Active
inhibition [20]: inactive
Activity [21]: inactive
inhibition [22]: inactive
inhibition [23]: Active
SMILES: Cc1ccc2nc(NC(=O)CSc3nc4c(c(=O)n3-c3ccccc3)SCC4)sc2c1
inhibition [2]: inactive
inhibition [6]: Active
inhibition [15]: Active
inhibition [16]: Active
inhibition (Danio rerio): inactive

IC50 [27]: 0.23 µM
Activity (Axin-2 (Homo sapiens) [31]): Active
SMILES: Cc1ccnc2c(NC(=O)c3ccc(N4C(=O)[C@@H]5[C@H](C4=O)[C@@H]4C=C[C@H]5C4)cc3)cccc12
inhibition [24]: Active
inhibition [25]: Active
inhibition [26]: inactive
inhibition (DLD-1 [28]): Active
inhibition (Danio rerio): Active
inhibition [29]: Active
inhibition [30]: inactive
inhibition [32]: Active

Activity (Axin-2 (Homo sapiens) [33]): Active
Activity (L [34]): inactive
Activity (L [36]): inactive
Activity (Axin-2 (Homo sapiens) [31]): Active
inhibition [38]: Active
SMILES: O=C(Nc1cccc2cccnc12)c1ccc(N2C(=O)[C@@H]3[C@H](C2=O)[C@@H]2C=C[C@H]3C2)cc1
inhibition [24]: Active
inhibition [25]: Active
Activity (Cos1): inactive
inhibition (L929): Active
inhibition [26]: inactive
inhibition (DLD-1 [28]): Active
inhibition (Danio rerio): Active
Activity (HEK293): inactive
inhibition (DLD-1 [35]): Active
inhibition [29]: Active
inhibition (DLD-1 [37]): inactive
inhibition [30]: inactive
inhibition [32]: Active
